Hits are enriched below; roughly 0.62% of the tested compounds scored in any of these assays.
ABCG2 inh: blocks JC-1 efflux by human ABCG2 transporter; 190,000 compounds, 0.1% hits; Q9UNQ0; inhibition, % at 6.6 µM; IgMXP3 cells, flow cytometry;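 active = inhibition above 80%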
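Test system: IgMXP3 cells (ABCG2) mixed with DDAO far-red-labelled CCRF-Adr cells (ABCB1). Reagent: JC-1 transporter substrate. Compound dosing: single test compound dose, 6.6 µM final. Times: 10 min compound exposure, 25 °C. Detection: flow cytometry of retained JC-1 fluorescence. Read-out basis: efflux inhibition in percent versus controls. Controls: nicardipine and DMSO wells.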
ABCB1 block: blocks JC-1 efflux by human ABCB1 transporter | AID 1326 | 190,000 compounds, 0.067% hits | inhibition, % at 6.6 µM | P08183 | CCRF-Adr cells, flow cytometry; in the data active = inhibition above about 40%;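 note: higher value means more JC-1 retained so stronger ABCB1 efflux block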
Arbovirus anti: blocks arbovirus infection. arbovirus infection cell-based antiviral screen. inhibition, % at 10 µM. 200,000 compounds, 0.37% hits; in the data active = inhibition above about 30%
Mdm2 ligase inh: inhibitors of human Mdm2 E3 ubiquitin ligase; Q00987; cell-based MDM2 ubiquitination luciferase reporter, 2 h; 0 = plate control, 100 = twice control, blank-subtracted; signal enhancement, % at 5 µM; 210,000 compounds, 0.11% hits; AID 1230;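 active = signal enhancement of 30% or more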;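 note: luminescence tracks abundance of the self-degrading MDM2-luciferase fusion protein; higher signal means inhibition of MDM2 E3 ligase activity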
Target sequence (Q00987 whole entry, looked up, the tested form may be a part): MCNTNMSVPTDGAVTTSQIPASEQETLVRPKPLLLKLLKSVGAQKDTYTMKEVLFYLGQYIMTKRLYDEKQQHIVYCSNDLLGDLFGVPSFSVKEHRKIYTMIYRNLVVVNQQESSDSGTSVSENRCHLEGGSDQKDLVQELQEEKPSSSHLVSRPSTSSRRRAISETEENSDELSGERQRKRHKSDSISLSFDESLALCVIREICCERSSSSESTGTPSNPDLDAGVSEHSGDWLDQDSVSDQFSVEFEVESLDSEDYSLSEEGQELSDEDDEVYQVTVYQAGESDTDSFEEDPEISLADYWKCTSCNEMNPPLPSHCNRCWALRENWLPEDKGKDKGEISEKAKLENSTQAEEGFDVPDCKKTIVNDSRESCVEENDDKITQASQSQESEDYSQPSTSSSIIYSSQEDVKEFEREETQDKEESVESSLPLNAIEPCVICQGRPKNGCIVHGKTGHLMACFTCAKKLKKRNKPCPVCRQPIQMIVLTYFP
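test system = mammalian cells stably expressing self-ubiquitinating, self-degrading MDM2 E3–luciferase fusion | quantity = 2000 cells/well | incubation = cell settling 4 h, compound treatment 2 h, both 37 °C | signal = luminescence with SteadyLite reagent, 15 min at room temperature | evaluation = % enhancement relative to plate controls after blank subtraction | benchmarks = plate controls and plate blanks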
Rad51 HR inh: Rad51 (human) homologous recombination inhibition | 200,000 compounds, 0.085% hits | AID 1385 | hRad51 DNA strand exchange, fluorescence dequenching | inhibition, % at 10 µM;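 active = inhibition above 40% at the single screening dose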
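Assay system: Human Rad51 nucleoprotein filaments preassembled on unlabelled ssDNA | Reagent: Donor/quencher-labelled 47-bp dsDNA substrate | Doses: One concentration, 10 µM final | Times: 37 °C 15-min filament assembly, 30-min compound preincubation, 15-min exchange | Technique: Fluorescein emission 520 nm, excitation 485 nm | Benchmarks: Plate control and blank wells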
A number is an active result; n = inactive; x = no result shown.

SMILES | ABCG2 inh | ABCB1 block | Arbovirus anti | Mdm2 ligase inh | Rad51 HR inh
CCCc1cc(=O)[nH]c(SCC(=O)NC)n1 | n | n | 72 | n | n
CC(C)CC(NC(=O)C(COC(C)(C)C)NC(=O)C(Cc1ccc(O)cc1)NC(=O)C(CO)NC(=O)C(Cc1c[nH]c2ccccc12)NC(=O)C(Cc1cnc[nH]1)NC(=O)C1CCC(=O)N1)C(=O)N[C@@H](CCCN=C(N)N)C(=O)N1CCCC1C(=O)NNC(N)=O (some centres not stated) | x | x | x | x | n
CC1=Nc2ccccc2/C1=C/c1c(N)n2c(S(=O)(=O)C(C)C)nsc2nc1=O | n | n | 39.4 | n | n
O=C(Nc1nc(-c2ccccc2)ns1)c1cccs1 | n | n | 30 | n | x
CCc1ccc(CN(C)C(=O)CCc2nnc(COc3ccccc3)o2)cc1 | n | n | n | n | n
CCOc1ccc(NC(=O)Nc2cc(-c3ccccc3)sc2C(=O)OC)cc1 | n | n | 34 | n | n
CC(C)NC(=S)NNC(=O)C12CC3CC(CC(C3)C1)C2 | n | n | n | n | n
COc1ccc(C=C2C(=O)c3ccccc3C2=O)cc1O | n | n | n | n | n
COc1ccc(-c2noc(CSc3nc(-c4ccccc4)cc(=O)[nH]3)n2)cc1OC | n | n | 52 | n | n
CC(=O)c1ccc(NC(=O)Nc2ccncc2)cc1 | n | n | n | n | n
COc1ccc(-c2cc(=O)c3cc(OC)ccc3o2)cc1 | n | n | n | n | n
COc1ccc2oc3cc(C)[n+]([O-])c(-c4ccc(Cl)cc4)c3c2c1 | n | n | 45 | n | n
COc1cccc2sc(Nc3nnc(-c4ccccc4Cl)o3)nc12 | n | n | n | n | n
O=C(CN1CCCCC1)NC(=O)NCc1ccccc1 | n | n | n | 37.5 | n
CCCOC(=O)c1ccc(Cl)c(NC(=O)c2cccnc2)c1 | n | n | n | n | n
O=C(/C=C/c1cccs1)N1CCN(c2ccc(O)cc2)CC1 | n | n | n | n | 41
CC(C)S(=O)(=O)c1nsc2nc(=O)c(/C=C3\C=Nc4ccccc43)c(N)n12 | n | n | 36.6 | n | n
Cc1csc(NC(=O)c2ccc(C)c(S(=O)(=O)N3CCCCC3)c2)n1 | n | n | 31 | n | n
S=C(Nc1ccc2nccnc2c1)N1CCOCC1 | n | n | n | n | n
O=C1N/C(=C/c2ccc(N3CCOCC3)o2)C(=O)N1c1ccccc1 | n | n | n | 47.3 | n
CSc1nsc2nc(=O)c(/C=C3\C=Nc4ccccc43)c(N)n12 | n | n | 38.0 | n | n
Cc1csc(NC(=O)c2ccc(C)c(S(=O)(=O)N3CCOCC3)c2)n1 | n | n | n | n | n
CC(=O)NC(CSC(CC(=O)c1ccco1)c1ccc(C)cc1)C(=O)O (configuration not stated) | n | n | n | n | n
COc1ccccc1-c1nnc(Nc2nc3c(OC)cccc3s2)o1 | n | n | n | 39 | n
Nc1nc2ccccc2n1/N=C/c1cccnc1 | n | n | n | n | n
SMILES | ABCG2 inh | ABCB1 block | Arbovirus anti | Mdm2 ligase inh | Rad51 HR inh
O=C(Oc1ccc(-c2csnn2)cc1)C1CC1 | x | x | x | n | n
O=C(Nc1nc(-c2ccccc2)cs1)c1ccc(=O)[nH]c1 | n | n | 38 | n | n
COc1cccc2sc(NN)nc12 | n | n | 37 | n | n
O=C(Nc1sc2c(c1C(=O)O)CCCC2)c1cccs1 | n | n | 47.8 | n | n
CC1=CSC2=NC(=O)/C(=C\c3cccn3-c3ccccc3)C(=N)N12 | n | n | n | n | n
COc1ccc(-c2c(C)oc3ccc(C)cc23)cc1 | n | n | n | n | n
CC(=O)c1ccc(N2CCN(C(=O)c3cc(-c4cccnc4)nc4ccc(Br)cc34)CC2)cc1 | n | n | 32.1 | n | x
CN1CCN(S(=O)(=O)c2ccc(NC(=S)NC(=O)c3ccc(Cl)cc3)cc2)CC1 | n | n | 48.6 | n | x
COC(=O)c1ccccc1NC(=O)CN1CCC(n2nnc3cc(C(F)(F)F)ccc32)CC1 | n | n | 32 | n | x
CCOC(=O)C1=C(C)N(C)C(=S)NC1c1cc(OC)ccc1OC (configuration not stated) | n | n | n | n | n
O=C(N/N=C/c1c(O)n(Cc2ccccc2)c(=O)c2ccccc12)c1cccnc1 | n | n | n | n | n
CSc1nc2c(c(=O)[nH]1)C(c1cccs1)C1=C(CCCC1=O)N2 (configuration not stated) | n | n | n | n | n
CCCc1c(C(=O)NNc2cccc(Cl)c2)cnn1-c1ccccc1 | x | x | x | n | n
CCc1nnc(NS(=O)(=O)c2ccc(N/C=C\C(=O)c3ccc4ccccc4c3)cc2)s1 | n | n | 34.2 | n | n
COc1ccc(C(=O)NNC(=O)CN2CCC(n3nnc4cc(C(F)(F)F)ccc43)CC2)cc1 | n | n | n | n | n
CCC(=O)Nc1nc(-c2ccccc2)ns1 | n | n | n | n | n
COc1ccccc1NC(=O)CN1CCC(n2c(C)nc3cc(F)ccc32)CC1 | n | n | 33 | n | n
COC(=O)/C(C#N)=C(/Nc1ccc(F)c(Cl)c1)C(F)(F)F | x | x | x | n | x
O=CN1CCCN(Cc2nc(-c3cccc(Cl)c3)no2)CC1 | n | n | n | n | n
O=C(N/N=C/c1c(O)n(-c2ccccc2Cl)c(=O)c2ccccc12)c1cccnc1 | n | n | 35.9 | n | n
CCN1C/C(=C\c2cccc([N+](=O)[O-])c2)C(=O)/C(=C/c2cccc([N+](=O)[O-])c2)C1 | n | n | n | 39 | n
CC1=CC2=NC(=O)/C(=C\c3cc(C)n(-c4ccc(F)cc4)c3C)C(=N)N2O1 | n | n | n | n | n
O=C(O)c1cc(-c2c[nH]c3ccccc23)nc2cc3ccccc3cc12 | x | x | x | n | n
O=C(Nc1ccc(-c2csnn2)cc1)C1CC1 | x | x | x | 83 | n
Cc1ccc(-n2cccc2/C=C2/C(=N)N3C(=NC2=O)SN=C3S(C)(=O)=O)cc1Cl | n | n | 34 | n | n
SMILES | ABCG2 inh | ABCB1 block | Arbovirus anti | Mdm2 ligase inh | Rad51 HR inh
NC(=O)c1c(NC(=O)C2CCCO2)sc2c1CCCC2 (configuration not stated) | n | n | n | 34 | n
CCOc1ccc(-n2c(C)cc(/C=C3/C(=N)N4C(=NC3=O)SN=C4S(C)(=O)=O)c2C)cc1 | n | n | 42.2 | n | n
CCN(CC)C(=O)CN1CCN(c2ncccn2)CC1 | n | n | n | 53 | x
Cc1cc(-c2csc(NC(=O)c3ccc(=O)[nH]c3)n2)c(C)n1Cc1ccccc1 | n | n | n | n | n
COc1c(C(=O)NNC(=O)c2ccccc2Cl)csc1Br | x | x | x | n | n
O=c1cc(CSCc2ccc(Cl)cc2)[nH]c(=O)[nH]1 | x | x | x | n | n

High-throughput results: PubChem, several laboratories
